Source: ChEMBL document CHEMBL1144562, “Synthesis of a new class of 2-anilino substituted nicotinyl arylsulfonylhydrazides as potential anticancer and antibacterial agents” (2007)
Values after ≈ are worked out from the molar mass of the structure shown.

Experiments:
Type in all cases: functional
OVCAR-5 = test: Antitumor activity against OVCAR5 cells; conditions: Homo sapiens
SN12C = test: Antitumor activity against SN12C cells; conditions: Homo sapiens
In short: (§1)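 Tested in the NCI 60-human-tumour-cell-line panel at five concentrations, in 10-fold dilutions from 10^-4 to 10^-8 M. Three parameters were taken from the dose-response data, each as log10 of the molar concentration: GI50 (50% net growth inhibition), TGI (total growth inhibition) and LC50 (50% net cell death).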

MDA-MB-231 = test: Antitumor activity against MDA-MB-231 cells; conditions: Homo sapiens
SF-539 = test: Antitumor activity against SF539 cells; conditions: Homo sapiens
OVCAR-4 = test: Antitumor activity against OVCAR4 cells; conditions: Homo sapiens
UO-31 = test: Antitumor activity against UO31 cells; conditions: Homo sapiens; in short: as §1
Pseudomonas aeruginosa = test: Antibacterial activity against Pseudomonas aeruginosa MTCC 424 after 18 hrs; conditions: MTCC 424, 18 h
In short: (§2)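 Disc diffusion (Kirby–Bauer) on Mueller-Hinton agar inoculated with fresh bacteria at 1-5 × 10^4 cfu mL-1. Compounds were dissolved in DMF at a range of concentrations, and discs were placed in triplicate. Plates were incubated at 30 °C for 18 h. MIC was taken as the lowest concentration giving no visible bacterial growth on the plate.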

Vibrio = test: Antibacterial activity against Vibrio species after 18 hrs; in short: as §2
SK-MEL-2 = test: Antitumor activity against SK-MEL-2 cells; conditions: Homo sapiens
COLO 205 = test: Antitumor activity against COLO205 cells; conditions: Homo sapiens
UACC-62 = test: Antitumor activity against UACC62 cells; conditions: Homo sapiens; in short: as §1
786-0 = test: Antitumor activity against 786-0 cells; conditions: Homo sapiens
NCI-H23 = test: Antitumor activity against NCI-H23 cells; conditions: Homo sapiens
SF-268 = test: Antitumor activity against SF268 cells; conditions: Homo sapiens
RPMI-8226 = test: Antitumor activity against RPMI-8226 cells; conditions: Homo sapiens
A498 = test: Antitumor activity against A498 cells; conditions: Homo sapiens
OVCAR-8 = test: Antitumor activity against OVCAR8 cells; conditions: Homo sapiens
HCT-116 = test: Antitumor activity against HCT116 cells; conditions: Homo sapiens
ACHN = test: Antitumor activity against ACHN cells; conditions: Homo sapiens
[1] = Antitumor activity against MALME 3M cells; conditions: Homo sapiens
PC-3 = test: Antitumor activity against PC3 cells; conditions: Homo sapiens
NCI/ADR-RES = test: Antitumor activity against NCI/ADR-RES cells; conditions: Homo sapiens
[2] = read-out: Log LC50 (the source's name) (converted)

O=C(NNS(=O)(=O)c1ccc(Cl)cc1Cl)c1cccnc1Nc1ccc(Cl)cc1
GI50 (OVCAR-5): 26.3 µM | CC50 (OVCAR-5; [2]): > 100 µM | TGI (OVCAR-5; read-out: Log TGI (converted)): 77.6 µM | GI50 (SN12C): 31.6 µM | LC50 (SN12C): > 100 µM | TGI (SN12C; read-out: Log TGI (converted)): > 100 µM | GI50 (MDA-MB-231): 19.1 µM | LC50 (MDA-MB-231): > 100 µM | TGI (MDA-MB-231; read-out: Log TGI (converted)): 50.1 µM | GI50 (SF-539): 19.1 µM | LC50 (SF-539): > 100 µM | TGI (SF-539; read-out: Log TGI (converted)): 44.7 µM | GI50 (OVCAR-4): 28.8 µM | LC50 (lethal concentration, 50%) (OVCAR-4): > 100 µM | TGI (OVCAR-4; read-out: Log TGI (converted)): > 100 µM | GI50 (UO-31): 37.2 µM | LC50 (50% net cell death) (UO-31): > 100 µM | TGI (UO-31; read-out: Log TGI (converted)): > 100 µM | MIC (Pseudomonas aeruginosa): > 25 mg/L | MIC (Vibrio): 14 mg/L (≈ 29.7 µM) | GI50 (SK-MEL-2): 18.6 µM | LC50 (SK-MEL-2): 97.7 µM | TGI (SK-MEL-2; read-out: Log TGI (converted)): 42.7 µM | GI50 (COLO 205): 12 µM | LC50 (COLO 205): 49 µM | TGI (COLO 205; read-out: Log TGI (converted)): 24.5 µM | GI50 (UACC-62): 21.9 µM | LC50 (UACC-62): > 100 µM | TGI (UACC-62; read-out: Log TGI (converted)): 75.9 µM | GI50 (786-0): 19.5 µM | LC50 (lethal concentration, 50%) (786-0): > 100 µM | TGI (786-0; read-out: Log TGI (converted)): 49 µM | GI50 (NCI-H23): 17.4 µM | LC50 (NCI-H23): > 100 µM | TGI (NCI-H23; read-out: Log TGI (converted)): 42.7 µM | GI50 (SF-268): 36.3 µM | LC50 (SF-268): > 100 µM | TGI (SF-268; read-out: Log TGI (converted)): 100 µM | GI50 (RPMI-8226): 17.8 µM | LC50 (RPMI-8226): > 100 µM | TGI (RPMI-8226; read-out: Log TGI (converted)): 53.7 µM | GI50 (A498): 25.1 µM | LC50 (A498): 91.2 µM | TGI (A498; read-out: Log TGI (converted)): 47.9 µM | GI50 (OVCAR-8): 26.9 µM | CC50 (OVCAR-8; [2]): > 100 µM | TGI (OVCAR-8; read-out: Log TGI (converted)): 74.1 µM | GI50 (HCT-116): 15.5 µM | LC50 (HCT-116): 53.7 µM | TGI (HCT-116; read-out: Log TGI (converted)): 28.8 µM | GI50 (ACHN): 29.5 µM | LC50 (ACHN): > 100 µM | TGI (ACHN; read-out: Log TGI (converted)): 93.3 µM | GI50 [1]: 34.7 µM | CC50 [1, 2]: > 100 µM | TGI ([1]; read-out: Log TGI (converted)): 34.7 µM | GI50 (PC-3): 23.4 µM | LC50 (PC-3): > 100 µM | TGI (PC-3; read-out: Log TGI (converted)): 81.3 µM | GI50 (NCI/ADR-RES): 23.4 µM | LC50 (NCI/ADR-RES): > 100 µM | TGI (NCI/ADR-RES; read-out: Log TGI (converted)): 75.9 µM
